Hits are enriched below; roughly 2.6% of the tested compounds scored in any of these assays.
IMP-1 inh = inhibitors of Pseudomonas aeruginosa IMP-1 metallo-beta-lactamase; purified IMP-1, nitrocefin hydrolysis, epi-absorbance fluorescence; inhibition, % at 5.6 µM; hit rate 0.45% among 290,000; AID 1556;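 active means inhibition above the mean plus 3 SD of all compounds in the same screening run, cut at about 4.5% in these data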;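 further: 0% = IMP-1 with DMSO and 100% = DMSO wells lacking enzyme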
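Assay system: purified IMP-1; Quantity: IMP-1 0.2 nM before substrate addition; Medium: HEPES buffer pH 7.1 with ZnSO4 and Brij 35; Incubation: 15 min enzyme–compound preincubation, then 25 min nitrocefin reaction, 25 °C; Signal: fluorescence quenching readout, ex 480/em 530 nm; Controls: DMSO with and without IMP-1; Repeats: singlicate testing.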
ASAP1 GAP inh = ASAP1 ArfGAP inhibition. Q9ULH1. ASAP1-stimulated ARF1 GTP hydrolysis, GDP FP detection. inhibition, % at 16.5 µM. hit rate 0.19% among 360,000; in the data active means inhibition above about 25%;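 further: 0% = vehicle with enzyme and substrate and 100% = no enzyme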
Target sequence (Q9ULH1 325-724 limits assumed): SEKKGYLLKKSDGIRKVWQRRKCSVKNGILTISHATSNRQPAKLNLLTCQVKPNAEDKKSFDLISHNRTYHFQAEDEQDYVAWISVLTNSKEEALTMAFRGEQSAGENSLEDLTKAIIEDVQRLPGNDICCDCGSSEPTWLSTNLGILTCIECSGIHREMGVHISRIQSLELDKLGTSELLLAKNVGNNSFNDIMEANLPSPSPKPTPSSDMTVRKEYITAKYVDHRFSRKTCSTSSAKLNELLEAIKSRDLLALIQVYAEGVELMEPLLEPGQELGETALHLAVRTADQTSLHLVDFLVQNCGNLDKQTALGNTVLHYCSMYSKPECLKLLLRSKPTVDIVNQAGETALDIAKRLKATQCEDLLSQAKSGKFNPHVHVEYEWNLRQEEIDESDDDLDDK
Calb FLC = affects C. albicans growth with fluconazole; C. albicans CaCi-2 + fluconazole, Alamar Blue growth, 48 h; growth inhibition, % (concentration not given with the values); hit rate 0.57% among 300,000;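 active means growth inhibition above about 58% in most replicates, limit read from the data, passing the limit was not always enough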;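 further: all wells also contain fluconazole at 8 µg/ml as a sub-toxic cotreatment; 0% = median of DMSO wells and 100% = median of geldanamycin control wells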
VIM-2 inhibitor = blocks Pseudomonas aeruginosa VIM-2 metallo-beta-lactamase; hit rate 0.89% among 290,000; inhibition, % at 5.6 µM; purified VIM-2, nitrocefin hydrolysis, epi-absorbance fluorescence;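 active means inhibition above the mean of all tested compounds plus 3 SD, cutoff set per screening run, cut at about 7.5% in these data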;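 further: red hydrolysis product quenches plate fluorescence so inhibitors raise well fluorescence; 0% = enzyme with DMSO and 100% = DMSO without enzyme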
ARFGAP1 inhibitor = inhibits rat ARF GTPase activating protein 1; Q62848; Arfgap1-stimulated ARF1 GTP hydrolysis, GDP FP detection; inhibition, % at 16.5 µM; hit rate 0.26% among 360,000;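 active means inhibition above a per-plate limit, mean inhibition of low control wells plus 3 SD, cut at about 25% in these data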;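 further: 0% = DMSO wells with enzyme and 100% = wells lacking Arfgap1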
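Repeats: one replicate per compound; assay system: rat Arfgap1 catalytic domain, aa 1-136; times: enzyme reaction 120 min at 25 °C after 20 min preincubation; detection: FP of antibody-bound GDP Alexa 633 tracer, ex 620/em 688 nm; benchmarks: high control wells lacking Arfgap1, low control full reaction with DMSO; reagent: human ARF1(Δ1-17)-GTP substrate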
PHOSPHO1 block = inhibitors of human PHOSPHO1 phosphatase. Q8TCT1. recombinant PHOSPHO1, absorbance phosphatase assay. inhibition, % at 13.3 µM. hit rate 1.1% among 290,000. AID 1565; in the data active means inhibition above about 60%
Target sequence (Q8TCT1 whole entry, looked up): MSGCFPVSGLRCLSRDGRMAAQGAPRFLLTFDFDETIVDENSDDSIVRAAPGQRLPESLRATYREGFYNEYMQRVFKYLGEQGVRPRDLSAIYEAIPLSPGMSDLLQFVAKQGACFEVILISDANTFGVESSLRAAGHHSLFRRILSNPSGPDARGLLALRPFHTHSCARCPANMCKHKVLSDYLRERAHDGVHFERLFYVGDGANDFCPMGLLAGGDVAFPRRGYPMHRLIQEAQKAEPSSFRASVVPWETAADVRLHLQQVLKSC
* = called active by the depositor; · = not tested or not shown.

SMILES | IMP-1 inh | ASAP1 GAP inh | Calb FLC | VIM-2 inhibitor | ARFGAP1 inhibitor | PHOSPHO1 block
CCc1cc(C(=O)NNC(=S)NCc2ccccc2)cs1 | -1 | -2 | -14 | -2 | -8 | 91*
Cc1cc(=O)oc2cc(OCC(=O)NC3CC(C)(C)NC(C)(C)C3)c(Cl)cc12 | -1 | -6 | 3 | 1 | 3 | 48
O=C(NCCCO)c1c(O)c2cccc3c2n(c1=O)CCC3 | -3 | 0 | 26 | 11* | 16 | 23
CCC(c1nnc(SCC(=O)Nc2nnc(-c3ccccc3)o2)o1)N(C)C (configuration not stated) | -3 | 0 | 0 | -6 | -9 | 40
Cc1cc(NC(=O)CN2CCN(Cc3ccccc3)CC2)nc2c1c(=O)oc1ccccc12 | 0 | · | 9 | 8.3* | · | 0
COC(=O)c1ccccc1NC(=O)C(=O)NCc1ccncc1 | -3 | 4 | 2 | -1 | 14 | 66*
CCOc1ccc(C(=S)NC2CCCCC2)cc1OC | -2 | -5 | -19 | -2 | 7 | 81*
Cc1sc2nc(SCC(N)=O)n(-c3ccccc3)c(=O)c2c1C | -1 | -2 | 0 | -2 | 6 | -4
O=C(Nc1nnc(COc2ccc(Cl)cc2)s1)c1cccs1 | -1 | 4 | -2 | -3 | -1 | 80*
CC(C)(C)n1nc2c(c1NC(=O)Cc1cccc3ccccc13)CS(=O)C2 (configuration not stated) | 0 | -10 | -6 | -4 | 0 | 63*
Cc1ccccc1Nc1nc(CSc2nnc(-c3ccoc3C)n2C)cs1 | -2 | 9 | -4 | -2 | 1 | 69*
CCOc1ccccc1NC(=O)C(=O)N/N=C/c1cc(Br)ccc1O | -2 | 15 | 108* | -2 | -3 | 36
Cc1ccc(Nc2nc(CSc3nnc(-c4ccncc4)n3C)cs2)cc1 | -3 | 13 | -1 | -2 | -1 | -29
CC1CCN(C(=O)c2ccc(N3C(=O)c4ccccc4C3=O)cc2)CC1 | 2 | -6 | -4 | 1 | 0 | 24
Nc1nc(NCCO)nc(N2CCCCCC2)c1[N+](=O)[O-] | -2 | 0 | -4 | 0 | 8 | 37
CC1CC(C)CN(CCCNC(=O)c2cc3c(=O)[nH]c4ccccc4c3n2C)C1 (configuration not stated) | -2 | 8 | 15 | 12* | -18 | -10
S=c1[nH]nc(Nc2ccccc2Cl)s1 | -5 | -4 | 3 | -1 | 4 | 68*
Cc1sc(-c2ccncc2)nc1OC(=O)c1ccc(F)cc1F | 10* | -7 | 5 | 0 | -1 | 16
COc1ccccc1Cc1c(-c2ccccc2)nc2ccc(C)cn12 | · | -4 | · | · | 12 | ·
COC(=O)[C@]12C[C@H](CC(=O)N3CCCC3)C(=O)N(Cc3ccccc3)C1=C[C@H](C(C)(C)C)O[C@@H]2C | · | -16 | · | · | 4 | ·
CCOC(=O)c1c(NC(=O)c2ccc(S(=O)(=O)N3CCOCC3)cc2)sc2c1CCN(C(C)C)C2 | -2 | -9 | -18 | 3 | -13 | -20
C/C(=N/NS(=O)(=O)c1ccc(Br)cc1)c1ccc(NC(=O)c2ccc(C)o2)cc1 | -3 | 14 | 40 | 0 | 7 | 74*
CC(=O)c1ccc(Nc2cc(C)nc3c(C)cccc23)cc1 | -2 | -11 | 8 | 2 | -1 | -12
CCOc1ccc(NC(=O)CCS(=O)(=O)c2ccc(Br)cc2)cc1 | 16* | -14 | 19 | -3 | -15 | 15
O=C(NC12CC3CC(CC(C3)C1)C2)OCCNC1CCCCC1 | 4.5* | -10 | -9 | 0 | 0 | 32
SMILES | IMP-1 inh | ASAP1 GAP inh | Calb FLC | VIM-2 inhibitor | ARFGAP1 inhibitor | PHOSPHO1 block
CCOC(=O)COc1c(OC)cc(Cl)cc1C1Nc2ccccc2C(=O)N1c1cccc(C)c1 (configuration not stated) | 5.6* | 8 | 16 | -3 | 11 | 15
S=c1[nH]nc(C2COc3ccccc3O2)o1 (configuration not stated) | -6 | 6 | -13 | -2 | 4 | 96*
COc1ccc(-c2nc3c4ccccc4ccn3c2Cc2cccc(F)c2)cc1OC | · | -9 | · | · | -2 | ·
O=C(N/N=C/c1cc([N+](=O)[O-])ccc1O)C(O)(c1ccccc1)c1ccccc1 | -4 | -10 | 98* | -2 | 7 | -36
COc1cc(/C=C(\C#N)C(=O)NCCc2ccccc2)cc(OC)c1O | -4 | 10 | -1 | -3 | -1 | 2
Nc1[nH]c(C(=O)c2ccccc2)c(-c2ccccc2Cl)c1C(=O)NCCc1c[nH]c2ccccc12 | · | 8 | · | · | 12 | ·
Cc1ccccc1S(=O)(=O)Cc1ccc(C(=O)NC2CCCCC2)o1 | -3 | -13 | 5 | -3 | -8 | 65*
O=C(NCCCN1CCOCC1)c1cc2c([nH]c3ccccc32)c(-c2cccc(Br)c2)n1 | -3 | 4 | 50 | 12* | 15 | 13
Cc1[nH]c2ccccc2c1Cc1n[nH]c(=S)o1 | -4 | -7 | -1 | -5 | 0 | 90*
O=C(N[C@H](C(=O)N1CCC[C@H]1C(=O)NC1CCCC1)c1ccccc1)C1CC1 | · | -9 | · | · | 0 | ·
CCC(Sc1nc(C)cc(C)n1)C(=O)NC1=NN=C(c2ccc(C)cc2)CS1 (configuration not stated) | -2 | 3 | -6 | -3 | -4 | 104*
Cc1cc(NO)nc(-c2ccc(Br)cc2)n1 | 0 | -2 | -12 | -1 | -1 | 96*
CCOC(=O)c1c(S(=O)(=O)NCC(=O)NCc2ccccc2Cl)c(C)n(C)c1C | -3 | -6 | 2 | -1 | 0 | 62*
Cc1cc(/C=C2\SC(=S)NC2=O)c(C)n1C | -2 | 15 | 18 | -5 | -8 | 88*
O=C(Nc1ccccc1)OC[C@@H]1C=CS(=O)(=O)N1Cc1ccc(Br)cc1 | · | 0 | · | · | 13 | ·
COc1cc(-c2nnc3sc(-c4ccncc4)nn23)cc(OC)c1OC | · | -5 | -1 | · | 7 | ·
CNC(=O)/C(C#N)=C/c1c(N2CC(C)OC(C)C2)nc2ccccn2c1=O (configuration not stated) | -1 | -10 | -14 | 1 | 3 | 10
Cc1cc(-c2n[nH]c(=S)n2CC(C)C)cs1 | -5 | 4 | -8 | 8.6* | 13 | 16
CC1CN(C(=O)Cn2cc(S(=O)(=O)CC(=O)N3CCOCC3)c3ccccc32)CC(C)O1 (configuration not stated) | -3 | · | 3 | -1 | · | 66*
CC(C)C[C@@H]1COc2cc(NCCCN3CCOCC3)ccc2S(=O)(=O)N1 | · | -8 | · | · | -9 | ·
Fc1ccc(CSc2ccc3nnc(-c4cccs4)n3n2)cc1 | -1 | 5 | -44 | -1 | -1 | 15
Cc1cc(N/N=C/c2ccc(N(C)C)cc2)c2ccccc2n1 | -3 | 6 | 1 | 4 | 4 | ·
O=c1[nH]cc(N=Cc2cc(Cl)cc(Cl)c2O)c(=O)[nH]1 | 12* | 6 | -1 | 0 | -3 | 24
O=C(O)c1ccc(CN2C(=O)CSC2=S)cc1 | 2 | 12 | 98* | 0 | 13 | 71*
O=C(Nc1ccccc1)c1csc(-c2ccccc2)n1 | -1 | -2 | -1 | -1 | 11 | 34

Screens as filed in PubChem BioAssay.
